Compounds with a hit are over-represented: about 1.8% of the library has one in this group of screens.
LANA-H2B inh = blocks KSHV LANA binding to histone H2A/H2B; AID 2629; inhibition, % (concentration not given with the values); actives 0.6% (n = 320,000); cell-free LANA-H2A/H2B peptide, fluorescence polarization; in the data active means inhibition mostly above about 10%, no sharp cut-off; inactive means mostly below about 6.7%
AI-2 QS modul = modulators of Vibrio harveyi AI-2 quorum sensing system; activity change, % at 7.5 µM; actives 0.4% (n = 300,000); Vibrio harveyi JMH597 AI-2 luminescence/OD600 ratio, 9 h; hits give low values; strain lacks LuxN and CqsS sensors; 0 = neutral-control median; in the data active means activity change below about -75%, passing the limit was not always enough;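 further: luminescence divided by OD600 gain over 9 h not by final OD600 alone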
A1 inh = inhibitors of the anti-apoptotic protein A1, read as caspase activation; MEF A1-2A-BIM cells, Caspase-Glo 3/7 luminescence, 3 h; percent of clofoctol response, vehicle zero; caspase activation, % (concentration not given with the values); actives 0.066% (n = 330,000); AID 2462;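 active means over half of replicate activation scores above 10%, or exactly half above 10 with the replicate mean above 10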
HKDC1 inhibitor = inhibitors of human hexokinase HKDC1; actives 0.16% (n = 340,000); Q2TB90; recombinant HKDC1, G6PDH/diaphorase resazurin coupled fluorescence; inhibition, % at 20 µM; AID 493160;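 active means inhibition above about 35% when tested at 20 µM, limit read from the data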
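Test system: recombinant HKDC1 (HK5) hexokinase enzyme, produced in-house; Amount: enzyme 5 µg/mL final; Buffer or medium: Tris pH 8.0 buffer with MgCl2, Tween-20, BSA, BME; Reagent: glucose and ATP substrates; Doses: 20 µM test compound, 1% DMSO; Incubation: 90 min reaction incubation at room temperature, dark; Detection: resorufin fluorescence at 613 nm.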
ATG4B inhibitor = inhibitors of human ATG4B cysteine protease; Q9Y4P1; ATG4B cleavage of LC3-PLA2, NBD-HPC fluorescence, 1 h; AID 504462; actives 0.51% (n = 340,000); inhibition, % at 8.33 µM; in the data active means inhibition above about 40%
Target sequence (Q9Y4P1 whole entry, looked up): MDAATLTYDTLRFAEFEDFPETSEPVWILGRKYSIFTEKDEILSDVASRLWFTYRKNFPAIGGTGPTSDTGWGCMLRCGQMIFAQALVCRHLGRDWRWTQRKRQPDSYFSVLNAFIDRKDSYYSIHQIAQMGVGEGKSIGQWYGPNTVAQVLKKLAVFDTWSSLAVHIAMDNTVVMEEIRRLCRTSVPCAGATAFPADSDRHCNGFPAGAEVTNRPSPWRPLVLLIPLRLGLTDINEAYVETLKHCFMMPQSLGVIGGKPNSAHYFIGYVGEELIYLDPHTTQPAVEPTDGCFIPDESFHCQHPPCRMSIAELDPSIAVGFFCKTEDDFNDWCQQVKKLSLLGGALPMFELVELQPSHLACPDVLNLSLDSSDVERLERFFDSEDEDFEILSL
HDAC3 inh = blocks human histone deacetylase 3 | O15379 | recombinant HDAC3, fluorogenic peptide/trypsin coupled, fluorescence | inhibition, % at 8.3 µM | actives 0.15% (n = 320,000); in the data active means inhibition above about 26%, passing the limit was not always enough
A number is an active result; 0 = inactive; - = no result given; + = active, no number; ! = a repeat was not active.

SMILES	LANA-H2B inh	AI-2 QS modul	A1 inh	HKDC1 inhibitor	ATG4B inhibitor	HDAC3 inh
Cc1cccc(NC(=O)CN2C(=O)N/C(=C\c3ccc(-c4cccc(C(=O)O)c4)o3)C2=O)c1	113	0	0	0	0	0
CN(CCOC(=O)c1cccc(F)c1)Cc1ccccc1	11	0	0	0	0	0
COc1ccc(Cl)cc1C(=O)NNC(=O)c1cccc([N+](=O)[O-])c1	156	0	0	0	0	0
O=C(N/N=C/C=C\c1cccc([N+](=O)[O-])c1)c1ccccn1	61	0	0	0	0	0
O=C(CN1CCN(S(=O)(=O)c2cccc(F)c2)CC1)NCC1(N2CCOCC2)CCCCC1	-	-	-	0	0	-
COc1ccc(NC(=S)NNC(=O)OC(C)(C)C)cc1OC	33	0	0	0	0	0
O=C(NC(=S)Nc1ccccc1F)C1CCCCC1	0	0	0	-	-	0
COc1ccccc1N1C(=O)[C@@H]2C(C(=O)CN3C(=O)c4ccccc4C3=O)=NN[C@@H]2C1=O	31.9	0	0	0	0	0
CC(=O)c1ccc2c(c1)CCN2	-	-	-	0	0	-
COc1ccc(N2C(=O)c3ccccc3NC23CCCCC3)cc1	0	0	0	0	0	0
O=C(N/N=C/c1cc(Br)cc(Br)c1O)c1ccncc1	0	-84	0	0	0	0
COC(=O)C(CCCN1C(=O)c2ccccc2C1=O)(NC(C)=O)c1nn[nH]n1 (stereo not given)	19	0	0	0	0	0
Cc1nonc1OCCN1CCN(c2ccccc2[N+](=O)[O-])CC1	23	0	0	0	0	0
Cc1cc(N2CCN(c3cccc(C)c3C)CC2)nc(-c2ccccc2)n1	0	0	0	0	0	0
O=S(=O)(Nc1c(O)ccc2ccccc12)c1cccc2ccccc12	0	0	0	0	0	0
CN(C)c1nc(N(C)C)nc(N(C)C)n1	19!	0	0	0	0	0
Clc1cccc(Cl)c1/C=C/c1nc2ccccc2[nH]1	11	0	0	0	0	0
COc1ccc(NC(=O)CSc2nc3c([nH]c4ccccc43)c(=O)n2C)cc1	11	0	0	0	0	0
CC(C)n1cc(CN2CCC(Oc3ccc(C(=O)N4CCCC4)cc3)CC2)cn1	49	0	0	0	0	0
O=S(=O)(c1cc(Cl)cc(Cl)c1)N1CCC2CC1c1cc(Cl)ccc12 (stereo not given)	-	-	-	0	0	-
Nc1nc2c(ncn2[C@H]2C[C@H](O)[C@@H](CO)O2)c(=O)[nH]1	0	0	0	0	0	0
CCCCN1C(=O)C2(OCCCO2)c2cccc(C)c21	18	0	0	0	0	0
O=C(O)C(NS(=O)(=O)c1ccc(F)cc1)c1ccccc1 (stereo not given)	0	0	0	0	0	0
CN(CCOC(=O)c1ccccc1)Cc1ccccc1	0	0	0	0	0	0
CCNC(=S)NNC(=O)c1ccccn1	0	0	0	0	0	0
SMILES	LANA-H2B inh	AI-2 QS modul	A1 inh	HKDC1 inhibitor	ATG4B inhibitor	HDAC3 inh
O=C(/C=C/c1ccccc1)N1CCC[C@H]1CO	0	0	0	0	0	0
Cc1ccc(-c2nnc(Cc3ccc(Cl)cc3)o2)cc1	0	0	0	0	0	0
Cc1ccc(S(=O)(=O)/N=C2\C=C(NS(=O)(=O)c3ccccc3)C(=O)c3ccccc32)c(C)c1	-	-	-	0	0	-
COc1cc(Cl)ccc1OCc1cc(C(=O)N2C[C@]3(C)C[C@H]2CC(C)(C)C3)no1	0	0	0	0	0	0
O=S(=O)(Nc1nc2ccccc2nc1NCC1CCCO1)c1cc(Cl)ccc1Cl (stereo not given)	0	0	0	0	0	0
CC(C)(C)c1nnc(SCC(=O)Nc2ccc(N3CCCCC3)cc2)n1N	+	-	0	0	0	0

Screens from PubChem BioAssay.
